From ChEMBL document CHEMBL2203279, “Synthesis and pharmacokinetic profile of rhein- boswellic acid conjugate” (Bioorg Med Chem Lett, 2012) come the findings set out here.

Data set [1] can be described thus: Chemical stability of the compound in HCl buffer at pH 1.2. In kind it is physicochemical. An outline of the steps:
(§1)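 Prodrug (10 mg) incubated in aqueous buffer (HCl pH 1.2 or phosphate pH 7.4) at 37 ± 0.5 °C, stirred at 100 rpm; aliquots withdrawn with medium replacement at intervals up to 7 h. Residual prodrug and released rhein/boswellic acid quantified by RP-HPLC at 211 nm. First-order rate constant from slope of log residual prodrug vs time; triplicate, mean taken.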

Data set [2] deals with Blood. The experiment in a line: Prodrug conversion in po dosed Wistar rat blood assessed as rhein production from 4 to 7 hrs. To be noted: in vivo. In kind it is ADME, organism-based. An outline of the steps:
(§2)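 Overnight-fasted Wistar rats (water allowed) given prodrug 2.5 mg in 0.5 mL saline orally. Blood taken by retro-orbital puncture at intervals over up to 8 h, processed by methanol protein precipitation and centrifugation, and analysed by RP-HPLC for intact prodrug, rhein and boswellic acid, expressed as percent of administered dose.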

A short description of data set [3]: Drug excretion in po dosed Wistar rat urine assessed as rhein up to 24 hrs. To be noted: in vivo. The class given is ADME, organism-based. An outline of the steps: (§3)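 Wistar rats given prodrug 2.5 mg in 0.5 mL saline orally after overnight fast; urine and feces collected from metabolic cages at intervals over 24 h and pooled. Urine diluted 10-fold and feces 100-fold in phosphate buffer pH 7.4, then analysed by RP-HPLC for intact prodrug, rhein and boswellic acid as percent.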

A short description of data set [4]: Drug excretion in po dosed Wistar rat feces up to 24 hrs. The class given is ADME, organism-based. The note with it: faeces, read-out: Drug excretion. An outline of the steps:
as §3

The nature of data set [5]: Prodrug conversion in phosphate buffer assessed as half life of hydrolysis at pH 7.4. In kind it is physicochemical. Summed up:
as §1

The subject of data set [6] is Stomach. The experiment in a line: Metabolic stability in rat stomach homogenate. The class given is ADME, tissue-based. To be noted: tissue homogenate. Summed up: (§4)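 Prodrug solution in buffer (250 µg/mL) added to rat stomach or small intestinal homogenate pre-equilibrated at 37 ± 0.5 °C. Samples taken at intervals, centrifuged, supernatant filtered and analysed by RP-HPLC at 211 nm for residual prodrug and released rhein/boswellic acid. Rate constant from log residual prodrug vs time slope; triplicate, mean rate constant.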

Data set [7] relates to Blood. The experiment in a line: Drug uptake in po dosed Wistar rat blood at 7 hrs. In kind it is ADME, organism-based. The note with it: in vivo. Summed up:
as §2

For data set [8], the system named is Blood. In words: Drug uptake in po dosed Wistar rat blood at 6 hrs. The class given is ADME, organism-based. The note with it: in vivo. Summed up: as §2
The test system of data set [9] is Blood. In words: Drug uptake in po dosed Wistar rat blood at 4 hrs. In kind it is ADME, organism-based. The note with it: in vivo. An outline of the steps: as §2
Data set [10] relates to Blood. The experiment in a line: Drug uptake in po dosed Wistar rat blood at 5 hrs. To be noted: in vivo. The class given is ADME, organism-based. Summed up:
as §2

A short description of data set [11]: n-Octanol-phosphate buffer partition coefficient, log P of the compound at pH 7.4. In kind it is physicochemical. Summed up: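 Partition coefficient measured between n-octanol and phosphate buffer pH 7.4, with concentrations read by UV–visible spectrophotometry.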
Data set [12] is described as follows: Drug excretion in po dosed Wistar rat urine assessed as boswellic acid up to 24 hrs. In kind it is ADME, organism-based. The note with it: in vivo. Summed up: as §3
The nature of data set [13]: Drug excretion in po dosed Wistar rat feces assessed as boswellic acid up to 24 hrs. In kind it is ADME, organism-based. The note with it: in vivo. An outline of the steps:
as §3

Data set [14] has as its system Blood. In words: Drug uptake in po dosed Wistar rat blood at 3 hrs. In kind it is ADME, organism-based. The note with it: in vivo. Summed up:
as §2

Data set [15] relates to Intestine. The experiment in a line: Prodrug conversion in rat small intestine homogenate assessed as half life of hydrolysis. In kind it is ADME, tissue-based. The note with it: tissue homogenate. Summed up: as §4
Data set [16] can be described thus: Drug excretion in po dosed Wistar rat feces assessed as rhein up to 24 hrs. The class given is ADME, organism-based. The note with it: in vivo. Summed up:
as §3

A short description of data set [17]: Drug excretion in po dosed Wistar rat urine up to 24 hrs. The class given is ADME, organism-based. The note with it: read-out: Drug excretion. Summed up: as §3
In data set [18] the test system is Plasma. The experiment in a line: Prodrug conversion in 80% human plasma assessed as half life of hydrolysis. The class given is ADME, cell-free. An outline of the steps: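 80% human plasma prepared in 0.05 M phosphate buffer pH 7.4; prodrug methanol stock (250 µg/mL) mixed 1:1 with plasma and incubated at 37 ± 0.5 °C over 7 h. At intervals, centrifuged cold, supernatant protein-precipitated with methanol, recentrifuged, filtered and analysed by RP-HPLC for residual prodrug and released rhein/boswellic acid. Rate constant from log residual prodrug vs time; triplicate.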

The subject of data set [19] is Blood. In words: Drug uptake in po dosed Wistar rat blood at 2 hrs. In kind it is ADME, organism-based. The note with it: in vivo. Summed up: as §2
The test system of data set [20] is Blood. In words: Prodrug conversion in po dosed Wistar rat blood assessed as boswellic acid production from 4 to 7 hrs. In kind it is ADME, organism-based. To be noted: in vivo. Summed up:
as §2

Structures are written as SMILES.

On to `CC1(C)CC[C@]2(C)CC[C@]3(C)C(=CC[C@@H]4[C@@]5(C)CC[C@@H](O)[C@](C)(C(=O)Oc6cccc7c6C(=O)c6c(OC(=O)[C@@]8(C)[C@H](O)CC[C@@]9(C)[C@H]8CC[C@]8(C)[C@@H]9CC=C9[C@@H]%10CC(C)(C)CC[C@]%10(C)CC[C@]98C)cc(C(=O)O)cc6C7=O)[C@@H]5CC[C@]43C)[C@@H]2C1`, for which the Stability entry in data set [1] and in data set [6] was “Stable” each time. The Drug metabolism result in [2] and in [20] was “Active” throughout. In addition, the Drug excretion in data set [3] was 7.1%; in data set [12] it was 8.9%; in [13], 4.59%; in data set [16], “Not Active”. For the same molecule, the results for the dose excreted at 24 h in data set [4] and in data set [17] were 3.1% and 6.2%, respectively. Further, the t1/2 in [5] worked out at 3.205 h; in data set [15], 2.672 h; in [18], 3.102 h. Also, the Drug uptake in [7] amounted to 3.4%; in data set [8], 12%; in data set [9], 34.5%; in data set [10] it was 22%; in data set [14] it was 70.43%; in [19] it was 93.6%. This molecule also gave a logD in data set [11] of 2.57.
As to `O=C(O)c1cc(O)c2c(c1)C(=O)c1cccc(O)c1C2=O` [RHEIN], the logD in [11] stood at 0.24.

In general, logD refers to lipophilicity at a set pH, counting ionised and neutral species.
